Broadly, the pEC50 is the EC50 on a negative log10 scale, so that one unit is a factor of ten.

Here are results for 48 molecules from ChEMBL document CHEMBL4342468, “Evolution of a 4-Benzyloxy-benzylamino Chemotype to Provide Efficacious, Potent, and Isoform Selective PPARα Agonists as Leads for Retinal Disorders” (J Med Chem, 2020).

The target in assay [1] is T1, Peroxisome proliferator-activated receptor alpha (Homo sapiens) (UniProt Q07869).
T1 sequence (whole entry): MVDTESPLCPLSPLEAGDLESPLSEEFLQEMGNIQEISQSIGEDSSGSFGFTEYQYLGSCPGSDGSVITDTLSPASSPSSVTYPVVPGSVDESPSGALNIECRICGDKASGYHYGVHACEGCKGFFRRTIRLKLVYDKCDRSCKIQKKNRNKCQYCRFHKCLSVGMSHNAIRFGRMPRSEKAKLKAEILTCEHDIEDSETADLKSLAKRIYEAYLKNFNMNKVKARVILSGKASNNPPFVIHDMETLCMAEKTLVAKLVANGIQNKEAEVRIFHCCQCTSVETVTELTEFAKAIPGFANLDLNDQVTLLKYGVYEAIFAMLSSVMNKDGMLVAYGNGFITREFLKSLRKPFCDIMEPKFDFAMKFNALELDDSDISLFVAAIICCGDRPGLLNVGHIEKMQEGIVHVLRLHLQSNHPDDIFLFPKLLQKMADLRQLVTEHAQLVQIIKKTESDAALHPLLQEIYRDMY
Kind of assay: Agonist activity at human PPARalpha expressed in nonhuman mammalian cells assessed as maximal increase in receptor transcriptional activity incubated for 22 to 24 hrs by luciferase reporter gene assay relative to GW590735. The assay is classed as cell-based. Background: In a reporter assay the amount or activity of a reporter protein is the signal.

For assay [2], the target named is T2, Peroxisome proliferator-activated receptor alpha (Homo sapiens, UniProt Q07869).
T2 sequence (Q07869 whole entry): T1 sequence (whole entry)

The species named for assay [3] is Homo sapiens. The assay is described as follows: Selectivity index, ratio of EC50 for human PPARdelta expressed in nonhuman mammalian cells to EC50 for human PPARalpha expressed in nonhuman mammalian cells measured after 22 to 24 hrs by luciferase reporter gene assay. It counts as cell-based. A digest of the protocol: (§1)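 Reporter cells (non-human mammalian) expressing human PPARα, γ or δ linked to a luciferase reporter were pre-incubated 4–6 h at 37 °C, 5% CO2 in medium with 10% charcoal-stripped FBS. SI = EC50(PPARγ or δ)/EC50(PPARα).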

In assay [4] the target is T3, Peroxisome proliferator-activated receptor gamma (Homo sapiens, UniProt P37231).
T3 sequence (P37231 whole entry): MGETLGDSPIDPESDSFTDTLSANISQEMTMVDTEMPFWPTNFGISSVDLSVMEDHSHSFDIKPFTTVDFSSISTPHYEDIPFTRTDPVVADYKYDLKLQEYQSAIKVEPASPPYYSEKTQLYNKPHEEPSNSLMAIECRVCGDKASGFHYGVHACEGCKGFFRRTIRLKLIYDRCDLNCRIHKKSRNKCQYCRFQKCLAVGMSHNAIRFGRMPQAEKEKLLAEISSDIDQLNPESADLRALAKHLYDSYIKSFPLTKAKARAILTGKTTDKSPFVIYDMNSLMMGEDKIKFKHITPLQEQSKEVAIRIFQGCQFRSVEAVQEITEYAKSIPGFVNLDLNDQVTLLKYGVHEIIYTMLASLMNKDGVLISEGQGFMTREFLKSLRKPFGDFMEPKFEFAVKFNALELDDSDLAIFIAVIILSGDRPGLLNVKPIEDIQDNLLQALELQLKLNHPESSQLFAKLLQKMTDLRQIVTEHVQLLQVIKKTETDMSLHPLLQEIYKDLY
Kind of assay: Agonist activity at human PPARgamma expressed in nonhuman mammalian cells assessed as increase in receptor transcriptional activity incubated for 22 to 24 hrs by luciferase reporter gene assay. The assay is classed as cell-based. A digest of the protocol:
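Reporter cells (nonhuman mammalian, engineered PPAR receptor with luciferase linked to response promoter) pre-incubated 4–6 h at 37 °C, 5% CO2 in medium with 10% charcoal-stripped FBS. Medium replaced with compound-containing screening medium, 22–24 h at 37 °C, then luciferase detection reagent, luminescence read. Multi-point dose-response for EC50; mean ± SEM of at least two separate experiments in triplicate.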

Assay [5] is filed under the species Homo sapiens. The assay is described as follows: Selectivity index, ratio of EC50 for human PPARgamma expressed in nonhuman mammalian cells to EC50 for human PPARalpha expressed in nonhuman mammalian cells measured after 22 to 24 hrs by luciferase reporter gene assay. The assay is classed as cell-based. The method, boiled down: as §1
Assay [6] concerns the target T4, Peroxisome proliferator-activated receptor delta (Homo sapiens, UniProt Q03181).
T4 sequence (Q03181 whole entry): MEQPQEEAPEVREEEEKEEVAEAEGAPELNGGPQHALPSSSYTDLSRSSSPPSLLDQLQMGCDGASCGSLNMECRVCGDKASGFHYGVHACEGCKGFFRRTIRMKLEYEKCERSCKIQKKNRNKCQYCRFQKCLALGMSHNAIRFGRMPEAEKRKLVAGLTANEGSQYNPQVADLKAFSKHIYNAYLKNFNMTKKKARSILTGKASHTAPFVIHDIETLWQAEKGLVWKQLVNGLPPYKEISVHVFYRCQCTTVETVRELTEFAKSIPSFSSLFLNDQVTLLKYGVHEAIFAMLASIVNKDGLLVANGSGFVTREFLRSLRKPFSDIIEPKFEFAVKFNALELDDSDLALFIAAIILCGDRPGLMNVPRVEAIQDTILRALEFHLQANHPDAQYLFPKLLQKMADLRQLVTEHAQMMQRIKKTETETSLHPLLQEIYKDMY
The assay is described as follows: Agonist activity at human PPARdelta expressed in nonhuman mammalian cells assessed as increase in receptor transcriptional activity incubated for 22 to 24 hrs by luciferase reporter gene assay. The assay is classed as cell-based.

In assay [7] the target is T1, Peroxisome proliferator-activated receptor alpha (Homo sapiens). The assay is described as follows: Binding affinity to His-tagged PPARalpha LBD (unknown origin) expressed in Escherichia coli Rosetta (DE3) assessed as change in enthalpy at 25 degree C by isothermal titration calorimetry. (In general: In ITC the heat of successive injections is recorded.)
Assay [8] has the same target. The assay is described as follows: Binding affinity to His tagged PPARalpha LBD (unknown origin) expressed in Escherichia coli Rosetta (DE3) assessed as change in entropy at 25 degree C by isothermal titration calorimetry.

pEC50: −log10 of the molar value.

As to `Cc1cc(CN(C)c2cccc(C(=O)O)c2)ccc1OCc1ccc(F)cc1`, the fold change (FC) in assay [1] came out at 2.1. In assay [2], the pEC50 is 7.17.
In the case of `CC(C)(Sc1cccc(NCc2ccc(OCc3ccc(F)cc3)cc2)c1)C(=O)O`, the fold change (FC) in assay [1] turned out to be 1.1.
As to `O=C(O)c1cccc(NCc2ccc(OCc3ccc(I)cc3)cc2)c1`, the fold change (FC) in assay [1] amounted to 1.1. Also, in assay [2], the pEC50 is 5.84.
For the molecule `COc1ccc(COc2ccc(CNc3cccc(OC(C)(C)C(=O)O)c3)cc2)cc1`, in assay [1], the fold change (FC) was determined as 1.8.
For `O=C(O)c1cccc(NCc2ccc(OCc3ccc(F)cc3)c(OCc3ccc(F)cc3)c2)c1`, the fold change (FC) in assay [1] worked out at 1.4. The molecule also had a pEC50 in assay [2] of 6.09.
In the case of `O=C(O)c1cccc(NCc2ccc(OCc3ccc(F)cc3)c(F)c2)c1`, in assay [1], the fold change (FC) is 1.7.
For `O=C(O)c1cc(F)cc(NCc2ccc(OCc3ccc(F)cc3)cc2)c1`, the Ratio EC50 in the assay listed under Homo sapiens [3] and in the assay filed under Homo sapiens [5] was greater than 170 each time. The fold change (FC) in assay [1] was found to be 1.1. Moreover, the pEC50 in assay [4] was less than 4.00; in assay [2], 6.24; in assay [6] it was less than 4.00.
As for `O=C(O)c1cc(F)cc(NCc2ccc(OCc3ccc(F)cc3)c(Cl)c2)c1`, the fold change (FC) in assay [1] is 1.8. This molecule also had a pEC50 in assay [2] of 7.28.
The like results for `O=C(O)c1cccc(NCc2ccc(OCc3ccc(F)cc3)cc2OCc2ccc(F)cc2)c1` were, in that order, 1.2 and 6.03.
For `CC(C)(Oc1cccc(NCc2ccc(OCc3ccc(C(F)(F)F)cc3)cc2)c1)C(=O)O`, in assay [1], the fold change (FC) was 1.2.
`COc1ccc(CCOc2ccc(CNc3cccc(C(=O)O)c3)cc2)cc1`: the fold change (FC) in assay [1] was determined as 0.9.
Still for that read-out and setting: under `Cc1cc(CNc2cccc(C(=O)O)c2)ccc1OCc1ccc(F)c(F)c1` stands 1.6; under `Cc1cc(CNc2cccc(C(=O)O)c2)ccc1OCc1cc(F)cc(F)c1`, 1.6.
The same measure, in the same setting: under `Fc1ccc(COc2ccc(CNc3cccc(-c4nnn[nH]4)c3)cc2)cc1` stands 1.6.
Consider `CS(=O)(=O)Nc1cccc(NCc2ccc(OCc3ccc(F)cc3)cc2)c1`, for which, in assay [1], the fold change (FC) came to 0.1.
Same read-out and setting: under `O=C(NO)c1cccc(NCc2ccc(OCc3ccc(F)cc3)cc2)c1` stands 0.6; under `O=C(O)c1ccc(NCc2ccc(OCc3ccc(F)cc3)cc2)cc1`, 0.4.
Turning to `Cc1cc(CNc2cccc(C(=O)O)c2)ccc1OCc1ccc(I)cc1`, in assay [1], the fold change (FC) turned out to be 1.5.
In the case of `Cc1cc(CNc2cccc(C(=O)O)c2)ccc1OCc1ccc(Cl)cc1`, the fold change (FC) in assay [1] came out at 1.2.
Turning to `O=C(O)c1cc(Cl)cc(NCc2ccc(OCc3ccc(F)cc3)cc2)c1`, in assay [1], the fold change (FC) turned out to be 1.1.
As for `O=C(O)c1cccc(NCc2ccc(OCc3cccc(F)c3)cc2)c1`, the fold change (FC) in assay [1] amounted to 1.2. For the same molecule, the pEC50 in assay [2] was 5.93.
Take `CC(C)(Oc1ccc(CNc2cccc(C(=O)O)c2)cc1)c1ccc(F)cc1`: in assay [1], the fold change (FC) came out at 0.8. The pEC50 in assay [2] is 5.07.
With `O=C(O)c1cccc(NCc2ccc(OCc3ccc(F)cc3F)cc2)c1`, the Ratio EC50 in the assay filed under Homo sapiens [3] and in the assay listed under Homo sapiens [5] was greater than 175 each time. For the same molecule, the fold change (FC) in assay [1] turned out to be 1.2. The pEC50 is less than 4.00 in assay [4], 6.27 in assay [2] and less than 4.00 in assay [6].
With `O=C(O)c1cccc(NCc2ccc(OCc3ccc(C(F)(F)F)cc3)cc2)c1`, the fold change (FC) in assay [1] came out at 0.9. Further, the pEC50 in assay [2] was 6.02.
Take `Cc1cc(CNc2cccc(C(=O)O)c2)ccc1OCc1ccc(Br)cc1`: the fold change (FC) in assay [1] was 1.3.
As for `Cc1cc(CNc2cc(F)cc(C(=O)O)c2)ccc1OCc1ccc(F)cc1`, the fold change (FC) in assay [1] came out at 1.5.
For `O=C(O)c1cc(Br)cc(NCc2ccc(OCc3ccc(F)cc3)cc2)c1`, the Ratio EC50 in the assay listed under Homo sapiens [3] and in the assay listed under Homo sapiens [5] was greater than 100 throughout. The fold change (FC) in assay [1] came to 1.4. The pEC50 in assay [4] is less than 4.00; in assay [2] it was 5.95; in assay [6], less than 4.00.
Take `CC(C)(Oc1ccc(NCc2ccc(OCc3ccc(F)cc3)cc2)cc1)C(=O)O`: in assay [1], the fold change (FC) was determined as 1.8.
Take `Cc1nc(-c2ccc(C(F)(F)F)cc2)sc1C(=O)NCc1ccc(OC(C)(C)C(=O)O)cc1`: the fold change (FC) in assay [1] was determined as 1. Moreover, the deltaH in assay [7] was -14.1 kcal/mol. Also, the -TdeltaS in assay [8] was determined as 4.9 kcal/mol.
As to `OB(O)c1cccc(NCc2ccc(OCc3ccc(F)cc3)cc2)c1`, the fold change (FC) in assay [1] turned out to be 0.1.
On to `O=C(O)c1cccc(NCc2ccc(OCc3ccc(F)cc3)c(Cl)c2)c1`, for which, in assay [1], the fold change (FC) came out at 1.5.
Take `NS(=O)(=O)c1cccc(NCc2ccc(OCc3ccc(F)cc3)cc2)c1`: the fold change (FC) in assay [1] is 0.1.
As to `O=C(O)c1cccc(NCc2ccc(OCc3ccc(F)c(F)c3)cc2)c1`, in assay [1], the fold change (FC) stood at 1.2. In assay [2], this molecule gave a pEC50 of 6.44.
In the case of `O=C(O)c1cccc(NCc2ccc(OCc3cc(F)cc(F)c3)cc2)c1`, the fold change (FC) in assay [1] is 1.1.
With `C[C@@H](Oc1ccc(CNc2cccc(C(=O)O)c2)cc1)c1ccc(F)cc1`, in assay [1], the fold change (FC) is 0.6. The molecule also gave a pEC50 in assay [2] of 4.59.
With `N#Cc1ccc(COc2ccc(CNc3cccc(C(=O)O)c3)cc2)cc1`, the fold change (FC) in assay [1] is 1.
Consider `Cc1cc(CNc2cccc(C(=O)O)c2)ccc1OCc1ccc(F)cc1F`, for which the fold change (FC) in assay [1] worked out at 1.4.
In the case of `CN(Cc1ccc(OCc2ccc(F)cc2)cc1)c1cccc(C(=O)O)c1`, the fold change (FC) in assay [1] came to 1.7. The molecule also showed a pEC50 in assay [2] of 6.05.
The like results for `O=C(O)c1cc(NCc2ccc(OCc3ccc(F)cc3)cc2)ccc1F` were, in that order, 1.2 and 5.79.
As for `O=C(O)c1cccc(NCc2ccc(OCc3ccccc3F)cc2)c1`, in assay [1], the fold change (FC) was determined as 1.
On the same count and under the same terms, under `O=C(O)c1cccc(NCc2ccc(OCCc3ccccc3)cc2)c1` stands 0.9; under `Cc1cc(CNc2cccc(OC(C)(C)C(=O)O)c2)ccc1OCc1ccc(F)cc1`, 1.6.
For `O=C(O)c1cccc(NCc2ccc(OCc3ccc(Br)cc3)cc2)c1`, the fold change (FC) in assay [1] came to 1.3. Further, in assay [2], the pEC50 is 6.01.
The like results for `Cc1cc(OCc2ccc(F)cc2)ccc1CNc1cccc(C(=O)O)c1` were, in that order, 1.2 and 5.84.
As to `Cc1ccc(C(=O)O)cc1NCc1ccc(OCc2ccc(F)cc2)cc1`, in assay [1], the fold change (FC) stood at 0.3.
Still for that read-out and setting: under `C[C@H](Oc1ccc(CNc2cccc(C(=O)O)c2)cc1)c1ccc(F)cc1` stands 1.6; under `CC(C)(Oc1cccc(NCc2ccc(OCc3ccc(F)cc3)cc2)c1)C(=O)O`, 2.
For `O=C(O)c1cccc(NCc2ccc(OCc3ccc(Cl)cc3)cc2)c1`, the fold change (FC) in assay [1] amounted to 1.5. This molecule also showed a pEC50 in assay [2] of 6.08.
